From ChEMBL document CHEMBL1151223, “Antimycotic spirostanol saponins from Solanum hispidum leaves and their structure-activity relationships” (2004) come the findings set out here.

Values after ≈ are worked out from the molar mass of the structure shown. Where only a bound is given, the exact number is not on record here.

The test system of one test is Trichophyton rubrum. Nature of the test: Antimycotic activity against Trichophyton rubrum ATCC 28188 after 72 hrs. The following applies: ATCC 28188, 72 h. Type of test: functional. The essentials:
(§1)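 Agar dilution MIC on Sabouraud glucose agar; the filamentous fungi were maintained on potato dextrose agar at 27 °C. DMSO stocks were diluted 2-fold and added to the medium: pure compounds 400-3.125 µg/mL, extracts 10-1.25 mg/mL, references 128-1 µg/mL; final DMSO at most 2%. A hemocytometer-counted spore inoculum was loop-applied to the agar surface, and plates were incubated at 29 °C for 72 h. MIC was the lowest concentration with no visible growth; run in triplicate.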

Another test relates to Aspergillus niger. The experiment in a line: Antimycotic activity against Aspergillus niger ATCC 10335 after 48 hrs. The conditions noted are these: ATCC 10335, 48 h.
Test [1] has as its system Candida albicans. Nature of the test: Antimycotic activity against Candida albicans ATCC 10231 after 24 hrs. The following applies: ATCC 10231, 24 h.
The test system of test [2] is Trichophyton mentagrophytes. The experiment in a line: Antimycotic activity against Trichophyton mentagrophytes ATCC 28185 after 72 hrs. The format is functional. The conditions noted are these: ATCC 28185, 72 h. The essentials: as §1
For test [3], the system named is Candida albicans. The experiment in a line: Antimycotic activity against Candida albicans ATCC 10231 after 48 hrs. The format is functional.

For orientation: MIC means the lowest concentration that inhibits growth of the organism. Higher therefore signals weaker potency. Take `C[C@@H]1CC[C@@]2(OC1)O[C@H]1C[C@H]3[C@@H]4C[C@H](O[C@@H]5OC[C@@H](O)[C@H](O)[C@H]5O)[C@H]5C[C@@H](O)CC[C@]5(C)[C@H]4CC[C@]3(C)[C@H]1[C@@H]2C`: the MIC was 100 µg/mL (≈ 177 µM) against Trichophyton rubrum, > 400 µg/mL against Aspergillus niger, 200 µg/mL (≈ 354 µM) against Candida albicans [1] and 100 µg/mL (≈ 177 µM) in test [2].
For the molecule `C[C@@H]1CO[C@@]2(O[C@H]3C[C@H]4[C@@H]5C[C@H](O[C@@H]6O[C@H](C)[C@@H](O)[C@H](O[C@@H]7OC[C@@H](O)[C@H](O)[C@H]7O)[C@H]6O)[C@H]6C[C@@H](O)CC[C@]6(C)[C@H]5CC[C@]4(C)[C@H]3[C@@H]2C)[C@H](O)C1`, the MIC in the test on Trichophyton rubrum was 100 µg/mL (≈ 138 µM); against Aspergillus niger, > 400 µg/mL; with Candida albicans [1], > 400 µg/mL; in test [2], 100 µg/mL (≈ 138 µM).
In turn, NYSTATIN had an MIC in the test with Candida albicans [3] of 8 µg/mL.
As to `C[C@H]1CC[C@@]2(OC1)O[C@H]1C[C@H]3[C@@H]4C[C@H](O[C@@H]5O[C@H](C)[C@@H](O)[C@H](O)[C@H]5O)[C@H]5C[C@@H](O)CC[C@]5(C)[C@H]4CC[C@]3(C)[C@H]1[C@@H]2C`, the MIC with Trichophyton rubrum was 50 µg/mL (≈ 86.4 µM); against Aspergillus niger, > 400 µg/mL; in the test on Candida albicans [1] it was > 400 µg/mL; in test [2], 25 µg/mL (≈ 43.2 µM).
Consider `C[C@H]1CO[C@@]2(O[C@H]3C[C@H]4[C@@H]5C[C@H](O[C@@H]6O[C@H](C)[C@@H](O)[C@H](O[C@@H]7O[C@H](C)[C@@H](O)[C@H](O)[C@@H]7O)[C@H]6O)[C@H]6C[C@@H](O)CC[C@]6(C)[C@H]5CC[C@]4(C)[C@H]3[C@@H]2C)[C@@H](O)C1`, for which the MIC (in the test on Trichophyton rubrum; in the test on Aspergillus niger; in the test on Candida albicans [1]; in test [2]) was 200 µg/mL (≈ 270 µM) each time.
As to `C[C@@H]1CC[C@@]2(OC1)O[C@H]1C[C@H]3[C@@H]4C[C@H](O[C@@H]5O[C@H](C)[C@@H](O)[C@H](O)[C@H]5O)[C@H]5C[C@@H](O)CC[C@]5(C)[C@H]4CC[C@]3(C)[C@H]1[C@@H]2C`, the MIC against Trichophyton rubrum is 50 µg/mL (≈ 86.4 µM); against Aspergillus niger, > 400 µg/mL; against Candida albicans [1] it was 200 µg/mL (≈ 346 µM); in test [2] it was 25 µg/mL (≈ 43.2 µM).
The like results for `C[C@@H]1CC[C@@]2(OC1)O[C@H]1C[C@H]3[C@@H]4C[C@H](O[C@@H]5O[C@H](C)[C@@H](O)[C@H](O[C@@H]6OC[C@@H](O)[C@H](O)[C@H]6O)[C@H]5O)[C@H]5C[C@@H](O)CC[C@]5(C)[C@H]4CC[C@]3(C)[C@H]1[C@@H]2C` were, in that order, 12.5 µg/mL (≈ 17.6 µM), 100 µg/mL (≈ 141 µM), 200 µg/mL (≈ 281 µM) and 12.5 µg/mL (≈ 17.6 µM).
The corresponding values for `C[C@@H]1CO[C@@]2(O[C@H]3C[C@H]4[C@@H]5C[C@H](O[C@@H]6O[C@H](C)[C@@H](O)[C@H](O[C@@H]7OC[C@@H](O)[C@H](O)[C@H]7O)[C@H]6O)[C@H]6C[C@@H](O)CC[C@]6(C)[C@H]5CC[C@]4(C)[C@H]3[C@@H]2C)[C@@H](O)C1` are 25 µg/mL (≈ 34.4 µM), > 400 µg/mL, > 400 µg/mL and 25 µg/mL (≈ 34.4 µM).
Regarding `C[C@@H]1CC[C@@]2(OC1)O[C@H]1C[C@H]3[C@@H]4C[C@H](O[C@@H]5O[C@H](C)[C@@H](O)[C@H](O[C@@H]6O[C@H](C)[C@@H](O)[C@H](O)[C@@H]6O)[C@H]5O)[C@H]5C[C@@H](O)CC[C@]5(C)[C@H]4CC[C@]3(C)[C@H]1[C@@H]2C`, the MIC against Trichophyton rubrum amounted to 50 µg/mL (≈ 69 µM); against Aspergillus niger it was 400 µg/mL (≈ 552 µM); in the test with Candida albicans [1], 200 µg/mL (≈ 276 µM); in test [2], 200 µg/mL (≈ 276 µM).
Consider `Clc1ccc(COC(Cn2ccnc2)c2ccc(Cl)cc2Cl)c(Cl)c1` (stereo not given) [MICONAZOLE], for which the values for the minimum inhibitory concentration (MIC) (against Trichophyton rubrum; against Aspergillus niger; in test [2]) were 4 µg/mL (≈ 9.61 µM), 8 µg/mL (≈ 19.2 µM) and 4 µg/mL (≈ 9.61 µM), respectively.
Consider `C[C@H]1CC[C@@]2(OC1)O[C@H]1C[C@H]3[C@@H]4C[C@H](O[C@@H]5O[C@H](C)[C@@H](O)[C@H](O[C@@H]6OC[C@@H](O)[C@H](O)[C@H]6O)[C@H]5O)[C@H]5C[C@@H](O)CC[C@]5(C)[C@H]4CC[C@]3(C)[C@H]1[C@@H]2C`, for which the MIC is 25 µg/mL (≈ 35.2 µM) in the test on Trichophyton rubrum, > 400 µg/mL in the test on Aspergillus niger, > 400 µg/mL against Candida albicans [1] and 25 µg/mL (≈ 35.2 µM) in test [2].
